Active and inactive are the calls of the source. No cut-off for these calls is given here.
Legend:
[1] = Cardiotoxicity in BALB/c mouse implanted with mouse CT26 cells assessed as effect on heart morphology by measuring edema at 50 mg/kg, po administered once daily by H and E staining based histopathological analysis; type: toxicity, organism-based; conditions: in vivo
Method in brief: (§1)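 CT-26 subcutaneous flank tumour model in male BALB/c mice, five per group, dosed orally at 50mg/kg daily in 5% NMP/95% PEG 400 versus vehicle. After treatment, heart, liver, spleen, lung and kidney collected, sectioned and stained with H&E for histological examination.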

[2] = Cardiotoxicity in BALB/c mouse implanted with mouse CT26 cells assessed as effect on heart morphology by measuring cell inflammation at 50 mg/kg, po administered once daily by H and E staining based histopathological analysis; type: toxicity, organism-based; conditions: in vivo; method in brief: as §1
[3] = Toxicity in BALB/c mouse implanted with mouse CT26 cells assessed as effect on lung morphology by measuring edema at 50 mg/kg, po administered once daily by H and E staining based histopathological analysis; type: organism-based; conditions: in vivo; method in brief: as §1
[4] = biological target: T1, Signal transducer and activator of transcription 3 (Homo sapiens, UniProt P40763); assay: Inhibition of STAT3 phosphorylation at Y705 residue in human HepG2 cells at 400 nM after 24 to 48 hrs by sandwich-ELISA; type: cell-based
T1 sequence (P40763 whole entry): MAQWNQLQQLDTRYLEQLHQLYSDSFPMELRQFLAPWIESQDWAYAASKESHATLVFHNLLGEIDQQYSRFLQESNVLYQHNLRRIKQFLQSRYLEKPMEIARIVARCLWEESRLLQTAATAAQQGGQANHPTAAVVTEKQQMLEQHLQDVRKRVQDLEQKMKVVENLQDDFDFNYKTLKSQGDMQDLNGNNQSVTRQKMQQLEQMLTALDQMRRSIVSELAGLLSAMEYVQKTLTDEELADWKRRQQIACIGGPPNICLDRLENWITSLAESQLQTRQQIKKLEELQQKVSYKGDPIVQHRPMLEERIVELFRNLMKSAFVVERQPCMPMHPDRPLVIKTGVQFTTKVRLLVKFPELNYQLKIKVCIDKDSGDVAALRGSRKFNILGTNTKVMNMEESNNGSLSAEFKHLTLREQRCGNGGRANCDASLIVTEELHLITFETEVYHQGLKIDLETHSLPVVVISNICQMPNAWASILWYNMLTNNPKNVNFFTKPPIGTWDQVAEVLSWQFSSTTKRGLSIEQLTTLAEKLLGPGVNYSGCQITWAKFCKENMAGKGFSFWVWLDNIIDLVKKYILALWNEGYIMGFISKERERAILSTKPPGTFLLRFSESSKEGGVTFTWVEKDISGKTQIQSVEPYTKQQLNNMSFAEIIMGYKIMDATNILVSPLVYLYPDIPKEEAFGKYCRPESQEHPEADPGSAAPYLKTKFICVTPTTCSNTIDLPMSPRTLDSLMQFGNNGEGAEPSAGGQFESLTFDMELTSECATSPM
Method in brief: (§2)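 Cells treated 24 or 48 h. Whole-cell lysates made in lysis buffer with protease inhibitor cocktail. Total STAT3 and p-STAT3 Y705 measured by sandwich ELISA. Three repeats; groups compared with control by paired t-test; means ± S.D.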

[5] = system: HepG2; assay: Antiproliferative activity against human HepG2 cells after 72 hrs by MTT assay; type: functional, cell-based; conditions: HepG2, 72 h
Method in brief: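 Cells seeded at 5 × 10^3 per well and cultured 24 h before compound addition at varied concentrations, then grown a further 72 h; 0.5% DMSO as solvent control. MTT (5mg/ml solution) added for 4 h, formazan dissolved in DMSO, absorbance read at 570nm. Each treatment in triplicate; Mean ± SD.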

[6] = system: CT26; assay: Antitumor activity against mouse CT26 cells implanted in BALB/c mouse assessed as tumor growth at 50 mg/kg, po administered once daily measured every 3 days relative to control; type: functional
Method in brief: (§3)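 Male BALB/c mice, 6 weeks old, given 1 × 10^6 CT-26 cells subcutaneously in the right flank. At about 70 mm3 tumour volume, randomized into groups of five and dosed orally once daily with 50mg/kg or vehicle (5% NMP in PEG 400). Tumours measured by caliper every 3 days, V = ab^2/2. Tumours weighed at sacrifice. TGI computed from mean tumour weights. T/C computed as mean RTV (Vt/V0) treated over control.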

[7] = Cardiotoxicity in BALB/c mouse implanted with mouse CT26 cells assessed as effect on heart morphology by measuring necrosis at 50 mg/kg, po administered once daily by H and E staining based histopathological analysis; type: toxicity, organism-based; conditions: in vivo; method in brief: as §1
[8] = Hepatotoxicity in BALB/c mouse implanted with mouse CT26 cells assessed as effect on liver morphology by measuring necrosis at 50 mg/kg, po administered once daily by H and E staining based histopathological analysis; type: toxicity, organism-based; conditions: in vivo; method in brief: as §1
[9] = Toxicity in BALB/c mouse implanted with mouse CT26 cells assessed as effect on lung morphology by measuring cell inflammation at 50 mg/kg, po administered once daily by H and E staining based histopathological analysis; type: organism-based; conditions: in vivo; method in brief: as §1
[10] = system: HepG2; assay: Potency index, ratio of napabucasin IC50 to test compound IC50 for human HepG2 cells; type: functional
[11] = system: U-251; assay: Decrease in total STAT3 level in human U251 cells at 200 nM after 24 to 48 hrs by sandwich-ELISA; type: ADME, cell-based; conditions: u-251, 0.2 µM; method in brief: as §2
[12] = biological target: T1, Signal transducer and activator of transcription 3; assay: Inhibition of STAT3 phosphorylation at Y705 residue in human U251 cells at 200 nM after 24 hrs by Western blot analysis; type: cell-based
Method in brief: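 Cells treated 24 and 48 h. Lysed in RIPA with protease inhibitors, protein quantified by BCA, equal amounts run on 10% SDS-PAGE and transferred to PVDF. Blocked in 5% milk, probed overnight at 4 °C with anti-total STAT3, anti-p-STAT3 (Tyr705) and GAPDH antibodies. ECL detection.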

[13] = Toxicity in BALB/c mouse implanted with mouse CT26 cells assessed as effect on spleen morphology by measuring cell inflammation at 50 mg/kg, po administered once daily by H and E staining based histopathological analysis; type: organism-based; conditions: in vivo; method in brief: as §1
[14] = system: CT26; assay: Antitumor activity against mouse CT26 cells implanted in BALB/c mouse assessed as tumor growth inhibition at 50 mg/kg, po administered once daily measured every 3 days relative to control; type: functional; conditions: 72 h, read-out: TGI; method in brief: as §3

inhibition [4]: Active
IC50 [5]: 490 nM
inhibition [12]: Active
SMILES: O=C(NCCN1CCCCC1)c1cc2c(o1)C(=O)c1ccccc1C2=O
Activity [1]: Non-Toxic
Activity [2]: Non-Toxic
Activity [3]: Non-Toxic
T/C [6]: 28%
Activity [7]: Non-Toxic
Activity [8]: Non-Toxic
Activity [9]: Non-Toxic
Ratio IC50 [10]: >10
Activity [11]: Toxic
Activity [13]: Non-Toxic
inhibition in vivo at 50 mg/kg [14]: 63%

— ChEMBL document CHEMBL4382247, “A novel series of napabucasin derivatives as orally active inhibitors of signal transducer and activator of transcription 3 (STAT3)” (Eur J Med Chem, 2019)
